Assay results pooled from the literature.
Protocols differ between the studies behind these lines.
Effect on: cell growth or viability

| Structure (SMILES) | cell line | assay | conditions | IC50 [µM] |
| --- | --- | --- | --- | --- |
| O=C1C(=Nc2ccc(Cl)cc2)c2ccccc2N1Cc1ccc(Br)cc1 | L02 | MTT | 48 h | > 100 |
| Cc1cc(Nc2ncnc3ccc(NC4=NC(C)(C)CO4)cc23)ccc1Oc1ccn2ncnc2c1 | HCC1419 | ATP luminescence | – | 0.0302 |
| O=C1C(=Nc2ccc(Cl)cc2)c2ccccc2N1Cc1cccc(Cl)c1 | L02 | MTT | 48 h | 32 |
| O=C(NO)c1ccc(Cn2cnc3c(Nc4ccc(Br)cc4F)ncnc32)cc1 | NALM-6 | MTT | 72 h | 2.12 |
| COc1cccc2c1C(=O)c1c(O)c3c(c(O)c1C2=O)C[C@@](O)(C(=O)CO)C[C@@H]3O[C@H]1C[C@H](N)[C@H](O)[C@H](C)O1 | MOLT-3 | XTT | 75 h | 0.046 |
| O=C(CCc1ccc(Cl)cc1)N1C(=O)C(=Nc2ccc(Cl)cc2Br)c2ccccc21 | L02 | MTT | 48 h | > 100 |
| Nc1ccccc1NC(=O)c1ccc(Cn2cnc3c(Nc4ccc(Cl)cc4)ncnc32)cc1 | NALM-6 | MTT | 72 h | 1.55 |
| Cc1nc(Nc2ncc(C(=O)Nc3c(C)cccc3Cl)s2)cc(N2CC[C@H](O)C2)n1 | REH | ATP luminescence | 72 h | > 10 |
| COc1cc([C@@H]2c3cc4c(cc3[C@@H](O[C@@H]3O[C@@H]5CO[C@@H](C)O[C@H]5[C@H](O)[C@H]3O)[C@H]3COC(=O)[C@H]23)OCO4)cc(OC)c1O | MOLT-3 | XTT | 75 h | 0.078 |
| CC(C)c1cccc(C(C)C)c1N=C1C(=O)Nc2ccccc21 | L02 | MTT | 48 h | 31.6 |
| C(=N\Nc1cc(N/N=C/c2cccc3cccnc23)ncn1)/c1cccc2cccnc12 | L02 | MTT | 48 h | 31.6 |
| Nc1nnc(-c2ccccc2O)cc1N1CC2CCC(C1)N2c1ccnc(F)c1 | NCI-H1944 | ATP luminescence | 7 days | > 1 |
| COc1cccc2c1C(=O)c1c(O)c3c(c(O)c1C2=O)C[C@@](O)(C(=O)CO)C[C@@H]3O[C@H]1C[C@H](N)[C@H](O)[C@H](C)O1 | CAL-51 | ATP luminescence | 72 h | 0.12 |
| C=C[C@]1(C)C=C2CC[C@H]3C(C)(C)CCC[C@]3(C)[C@H]2CC1 | MOLT-3 | XTT | 75 h | 125 |
| COc1ccc(Nc2ncnc3c2ncn3Cc2ccc(C(=O)Nc3ccccc3N)cc2)cc1 | NALM-6 | MTT | 72 h | 7.81 |
| CCOc1cc2ncc(C#N)c(Nc3ccc(OCc4ccccn4)c(Cl)c3)c2cc1NC(=O)/C=C/CN(C)C | HCC1419 | ATP luminescence | – | 0.014 |
| Cc1cccc(N=C2C(=O)N(Cc3ccc(Br)cc3)c3ccccc32)c1 | L02 | MTT | 48 h | 26 |
| COc1cc([C@@H]2c3cc4c(cc3[C@@H](O[C@@H]3O[C@@H]5CO[C@@H](C)O[C@H]5[C@H](O)[C@H]3O)[C@H]3COC(=O)[C@H]23)OCO4)cc(OC)c1O | MOLT-3 | XTT | – | 0.061 |
| COc1ccc(Nc2ncnc3c2ncn3Cc2ccc(C(=O)NO)cc2)cc1 | NALM-6 | MTT | 72 h | 2.01 |
| CCc1ccc(N=C2C(=O)N(Cc3ccccc3)c3ccccc32)cc1 | L02 | MTT | 48 h | 86.7 |
| CC(C)(C)c1cnc(CSc2cnc(NC(=O)C3CCN(C(=O)CCCCCCCN4Cc5cc6c(cc5C4)C(=O)N(C4CCC(=O)NC4=O)C6=O)CC3)s2)o1 (stereo not drawn) | NALM-6 | MTT | – | 0.0234 |
| Cc1ncsc1-c1ccc(CNC(=O)[C@@H]2C[C@@H](O)CN2C(=O)[C@@H](NC(=O)C2(F)CC2)C(C)(C)C)c(OCCOc2ccc(CN3CCN(c4cc(-c5ccccc5O)nnc4N)CC3)cc2)c1 | NCI-H1944 | ATP luminescence | 7 days | 0.169 |
| O=C1C(=Nc2ccc(Cl)cc2Br)c2ccccc2N1Cc1ccc(Br)cc1 | L02 | MTT | 48 h | 7.75 |
| C(=N\Nc1cc(N/N=C/c2cccc3cccnc23)nc(-c2ccccc2)n1)/c1cccc2cccnc12 | L02 | MTT | 48 h | > 100 |
